≈ marks a conversion by molar mass, not a printed value.
Legend:
[1] = target: Bovine serum albumin (BSA)-glucose model (Bos taurus, UniProt P02769); assay: In vitro anti-glycation assay, BSA-glucose model; assay type: biochemical; settings: for inhibition at 100 ppm / inhibition at 200 ppm / inhibition at 400 ppm / inhibition at 600 ppm / inhibition at 800 ppm / inhibition at 1000 ppm: read-out: % age antiglycation inhibition
How it was run: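 Glycation is read by measuring the fluorescence of glycated products on a spectrofluorometer.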

glycation [2] = settings: read-out: IC50, antiglycation; cited from earlier work
glycation [3] = settings: cited from earlier work
α-amylase = assay: α-Amylase inhibition assay; assay type: biochemical; settings: for IC50: read-out: IC50 ± SEM, α-amylase inhibition
[4] = DPPH radical scavenging assay; settings: for IC50: read-out: IC50 (mM ± SEM), DPPH scavenged by 50%
How it was run: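 Radical scavenging of DPPH by the test compound, with ascorbic acid as the reference.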

Sequence of Bovine serum albumin (BSA)-glucose model (P02769 25-607): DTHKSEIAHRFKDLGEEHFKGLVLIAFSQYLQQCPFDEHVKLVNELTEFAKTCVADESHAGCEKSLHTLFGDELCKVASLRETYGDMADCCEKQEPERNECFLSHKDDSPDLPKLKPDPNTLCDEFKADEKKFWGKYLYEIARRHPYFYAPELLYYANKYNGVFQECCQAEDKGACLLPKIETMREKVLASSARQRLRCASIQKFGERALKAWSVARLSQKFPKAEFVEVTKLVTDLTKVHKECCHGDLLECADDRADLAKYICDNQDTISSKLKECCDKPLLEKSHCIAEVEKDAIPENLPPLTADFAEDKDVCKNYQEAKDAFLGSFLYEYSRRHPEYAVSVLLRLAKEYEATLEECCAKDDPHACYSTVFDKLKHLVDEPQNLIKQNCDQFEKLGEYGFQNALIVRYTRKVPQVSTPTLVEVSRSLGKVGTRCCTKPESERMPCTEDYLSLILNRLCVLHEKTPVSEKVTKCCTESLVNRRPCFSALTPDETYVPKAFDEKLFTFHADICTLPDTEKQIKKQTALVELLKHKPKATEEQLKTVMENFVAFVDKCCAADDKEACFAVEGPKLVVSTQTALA

% age α-amylase inhibition (α-amylase; 1 μM) [%] | % age α-amylase inhibition (α-amylase; 5 μM) [%] | % age α-amylase inhibition (α-amylase; 10 μM) [%] | IC50 (α-amylase) [µM] | inhibition at 100 ppm [1] [%] | inhibition at 200 ppm [1] [%] | inhibition at 400 ppm [1] [%] | inhibition at 600 ppm [1] [%] | inhibition at 800 ppm [1] [%] | inhibition at 1000 ppm [1] [%] | IC50 [4] [mM] | Structure (SMILES) | % age antioxidant potential ([4]; 3 mM) [%] | % age antioxidant potential ([4]; 6 mM) [%] | % age antioxidant potential ([4]; 9 mM) [%] | % age antioxidant potential ([4]; 12 mM) [%] | % age antioxidant potential ([4]; 15 mM) [%] | other results
– | – | – | – | – | – | – | – | – | – | – | N=C(N)NN [amino guanidine, reference compound] | – | – | – | – | – | % age antiglycation inhibition ([1]; 100 ppm): 85.190%; % age antiglycation inhibition ([1]; 200 ppm): 86.141%; % age antiglycation inhibition ([1]; 400 ppm): 87.143%; % age antiglycation inhibition ([1]; 600 ppm): 88.011%; % age antiglycation inhibition ([1]; 800 ppm): 88.866%; % age antiglycation inhibition ([1]; 1000 ppm): 89.657%; IC50 (glycation [2]): 25.5 ± 0.337 µM; IC50, antiglycation (glycation [3]): 394 ± 1 µg/mL (≈ 5.32 mM)
38.90 | 51.09 | 64.58 | 6.7 ± 0.08 | 88 | 88.5 | 89.1 | 90 | 91.2 | 92.2 | – | Fc1ccc(-c2csc(NN=Cc3cccc(C(F)(F)F)c3)n2)cc1 [3i, 4-(4-Fluorophenyl)-2-(2-(3-(trifluoromethyl)benzylidene)hydrazinyl)thiazole] | 0.00 | 8.64 | 18.87 | 32.26 | 46.53 | percentage antioxidant potential ([4]; at tested concentrations, IC50 not calculated): less than 50%
33.07 | 43.03 | 57.18 | 7.69 ± 0.18 | 83.7 | 84.2 | 85.5 | 86.4 | 88.2 | 89.5 | 18 ± 0.27 | CSc1ccccc1C=NNc1nc(-c2ccc(F)cc2)cs1 [3o, 4-(4-Fluorophenyl)-2-(2-(2-(methylthio)benzylidene)hydrazinyl)thiazole] | 0.00 | 7.68 | 18.22 | 30.15 | 53.73 | –
36.97 | 49.93 | 62.35 | 6.92 ± 0.12 | 87.4 | 87.9 | 89 | 89.5 | 90.9 | 92.3 | 10.68 ± 0.08 | Fc1ccc(-c2csc(NN=Cc3ccc(C(F)(F)F)cc3)n2)cc1 [3d, 4-(4-Fluorophenyl)-2-(2-(4-(trifluoromethyl)benzylidene)hydrazinyl)thiazole] | 23.48 | 34.45 | 45.32 | 56.39 | 63.78 | –

Source: paper PMC10061536 (ACS Omega, 2023)
